Reference: ChEMBL document CHEMBL2062435, “Synthesis and in vitro antibacterial activity of gemifloxacin derivatives containing a substituted benzyloxime moiety” (2012)

Key:
Assay type in all cases: functional
[1] = test system: Staphylococcus epidermidis; experiment: Antimicrobial activity against extended spectrum beta-lactamases-producing methicillin-resistant Staphylococcus epidermidis 10-13 after 18-24 hrs by two-fold serial dilution method
Method in brief: (§1)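 Agar twofold serial dilution MIC against clinical isolates. MIC was taken as the lowest concentration giving complete inhibition of bacterial growth after incubation at 35 °C for 18-24 h.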

[2] = test system: Staphylococcus epidermidis; experiment: Antimicrobial activity against extended spectrum beta-lactamases-producing methicillin-resistant Staphylococcus epidermidis 10-10 after 18-24 hrs by two-fold serial dilution method; method in brief: as §1
[3] = test system: Streptococcus pneumoniae; experiment: Antimicrobial activity against extended spectrum beta-lactamases-producing Streptococcus pneumoniae 10-1 after 18-24 hrs by two-fold serial dilution method
Method in brief: (§2)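 Agar-medium twofold serial dilution against Gram-positive and Gram-negative strains; MIC taken as the lowest compound concentration giving complete inhibition of bacterial growth after incubation at 35 °C for 18-24 h.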

[4] = test system: Pseudomonas aeruginosa; experiment: Antimicrobial activity against extended spectrum beta-lactamases-producing Pseudomonas aeruginosa 10-15 after 18-24 hrs by two-fold serial dilution method; method in brief: as §2
[5] = test system: Klebsiella pneumoniae; experiment: Antimicrobial activity against extended spectrum beta-lactamases-producing Klebsiella pneumoniae 10-2 after 18-24 hrs by two-fold serial dilution method; method in brief: as §2
[6] = test system: Staphylococcus aureus; experiment: Antimicrobial activity against extended spectrum beta-lactamases-producing methicillin-resistant Staphylococcus aureus 10-15 after 18-24 hrs by two-fold serial dilution method; method in brief: as §1
[7] = test system: Staphylococcus epidermidis; experiment: Antimicrobial activity against extended spectrum beta-lactamases-producing methicillin-sensitive Staphylococcus epidermidis 10-15 after 18-24 hrs by two-fold serial dilution method; method in brief: as §2
[8] = test system: Pseudomonas aeruginosa; experiment: Antimicrobial activity against extended spectrum beta-lactamases-producing Pseudomonas aeruginosa 10-5 after 18-24 hrs by two-fold serial dilution method; method in brief: as §2
[9] = test system: Escherichia coli; experiment: Antimicrobial activity against Escherichia coli 10-3 after 18-24 hrs by two-fold serial dilution method; method in brief: as §2
[10] = test system: Staphylococcus aureus; experiment: Antimicrobial activity against extended spectrum beta-lactamases-producing methicillin-resistant Staphylococcus aureus 10-11 after 18-24 hrs by two-fold serial dilution method; method in brief: as §1
[11] = test system: Pseudomonas aeruginosa; experiment: Antimicrobial activity against extended spectrum beta-lactamases-producing Pseudomonas aeruginosa 10-20 after 18-24 hrs by two-fold serial dilution method; method in brief: as §2
[12] = test system: Enterococcus faecium; experiment: Antimicrobial activity against Enterococcus faecium 10-5 after 18-24 hrs by two-fold serial dilution method; method in brief: as §2
[13] = test system: Escherichia coli; experiment: Antimicrobial activity against Escherichia coli 10-1 after 18-24 hrs by two-fold serial dilution method; method in brief: as §2
[14] = test system: Klebsiella pneumoniae; experiment: Antimicrobial activity against extended spectrum beta-lactamases-producing Klebsiella pneumoniae 10-1 after 18-24 hrs by two-fold serial dilution method; method in brief: as §2
[15] = test system: Klebsiella pneumoniae; experiment: Antimicrobial activity against Klebsiella pneumoniae 10-2 after 18-24 hrs by two-fold serial dilution method; method in brief: as §2
[16] = test system: Escherichia coli; experiment: Antimicrobial activity against Escherichia coli 10-2 after 18-24 hrs by two-fold serial dilution method; method in brief: as §2
[17] = test system: Streptococcus pneumoniae; experiment: Antimicrobial activity against extended spectrum beta-lactamases-producing Streptococcus pneumoniae 10-4 after 18-24 hrs by two-fold serial dilution method; method in brief: as §2
[18] = test system: Pseudomonas aeruginosa; experiment: Antimicrobial activity against extended spectrum beta-lactamases-producing Pseudomonas aeruginosa 10-18 after 18-24 hrs by two-fold serial dilution method; method in brief: as §2
[19] = test system: Escherichia coli; experiment: Antimicrobial activity against extended spectrum beta-lactamases-producing Escherichia coli 10-3 after 18-24 hrs by two-fold serial dilution method; method in brief: as §2
[20] = test system: Staphylococcus aureus; experiment: Antimicrobial activity against extended spectrum beta-lactamases-producing methicillin-sensitive Staphylococcus aureus 10-14 after 18-24 hrs by two-fold serial dilution method; method in brief: as §2
[21] = test system: Staphylococcus epidermidis; experiment: Antimicrobial activity against extended spectrum beta-lactamases-producing methicillin-sensitive Staphylococcus epidermidis 10-13 after 18-24 hrs by two-fold serial dilution method; method in brief: as §2
[22] = test system: Staphylococcus aureus; experiment: Antimicrobial activity against extended spectrum beta-lactamases-producing methicillin-sensitive Staphylococcus aureus 10-13 after 18-24 hrs by two-fold serial dilution method; method in brief: as §2
[23] = test system: Staphylococcus epidermidis; experiment: Antimicrobial activity against extended spectrum beta-lactamases-producing methicillin-sensitive Staphylococcus epidermidis 10-11 after 18-24 hrs by two-fold serial dilution method; method in brief: as §2
[24] = test system: Escherichia coli; experiment: Antimicrobial activity against Escherichia coli ATCC 25922 after 18-24 hrs by two-fold serial dilution method; method in brief: as §2
[25] = test system: Enterococcus faecium; experiment: Antimicrobial activity against Enterococcus faecium 10-9 after 18-24 hrs by two-fold serial dilution method; method in brief: as §2
[26] = test system: Staphylococcus aureus; experiment: Antimicrobial activity against Staphylococcus aureus ATCC […] after 18-24 hrs by two-fold serial dilution method; method in brief: as §2
[27] = test system: Klebsiella pneumoniae; experiment: Antimicrobial activity against extended spectrum beta-lactamases-producing Klebsiella pneumoniae 10-3 after 18-24 hrs by two-fold serial dilution method; method in brief: as §2
[28] = test system: Enterococcus faecalis; experiment: Antimicrobial activity against Enterococcus faecalis 10-5 after 18-24 hrs by two-fold serial dilution method; method in brief: as §2
[29] = test system: Pseudomonas aeruginosa; experiment: Antimicrobial activity against extended spectrum beta-lactamases-producing Pseudomonas aeruginosa 10-9 after 18-24 hrs by two-fold serial dilution method; method in brief: as §2
[30] = test system: Klebsiella pneumoniae; experiment: Antimicrobial activity against Klebsiella pneumoniae 10-4 after 18-24 hrs by two-fold serial dilution method; method in brief: as §2
[31] = test system: Pseudomonas aeruginosa; experiment: Antimicrobial activity against Pseudomonas aeruginosa 10-12 after 18-24 hrs by two-fold serial dilution method; method in brief: as §2
[32] = test system: Enterococcus faecalis; experiment: Antimicrobial activity against Enterococcus faecalis 10-7 after 18-24 hrs by two-fold serial dilution method; method in brief: as §2
[33] = test system: Escherichia coli; experiment: Antimicrobial activity against extended spectrum beta-lactamases-producing Escherichia coli 10-4 after 18-24 hrs by two-fold serial dilution method; method in brief: as §2
[34] = test system: Escherichia coli; experiment: Antimicrobial activity against extended spectrum beta-lactamases-producing Escherichia coli 10-2 after 18-24 hrs by two-fold serial dilution method; method in brief: as §2
[35] = test system: Enterococcus faecalis; experiment: Antimicrobial activity against Enterococcus faecalis 10-6 after 18-24 hrs by two-fold serial dilution method; method in brief: as §2
[36] = test system: Klebsiella pneumoniae; experiment: Antimicrobial activity against Klebsiella pneumoniae 10-3 after 18-24 hrs by two-fold serial dilution method; method in brief: as §2

| Compound | MIC [1] [µg/mL] | MIC [2] [µg/mL] | MIC [3] [µg/mL] | MIC [4] [µg/mL] | MIC [5] [µg/mL] | MIC [6] [µg/mL] | MIC [7] [µg/mL] | MIC [8] [µg/mL] | MIC [9] [µg/mL] | MIC [10] [µg/mL] | MIC [11] [µg/mL] | MIC [12] [µg/mL] | MIC [13] [µg/mL] | MIC [14] [µg/mL] | MIC [15] [µg/mL] | MIC [16] [µg/mL] | MIC [17] [µg/mL] | MIC [18] [µg/mL] | MIC [19] [µg/mL] | MIC [20] [µg/mL] | other results |
| --- | --- | --- | --- | --- | --- | --- | --- | --- | --- | --- | --- | --- | --- | --- | --- | --- | --- | --- | --- | --- | --- |
| COc1ccc(CO/N=C2\CN(c3nc4c(cc3F)c(=O)c(C(=O)O)cn4C3CC3)CC2CN)c([N+](=O)[O-])c1OC.CS(=O)(=O)O (racemic) | 0.5 | 2 | 1 | 4 | > 128 | 1 | 4 | 8 | 16 | 2 | 0.25 | 4 | > 128 | > 128 | > 128 | 8 | 4 | 8 | > 128 | 0.06 | MIC [21]: 1 µg/mL; MIC [22]: 1 µg/mL; MIC [23]: 4 µg/mL; MIC [24]: 0.5 µg/mL; MIC [25]: 4 µg/mL; MIC [26]: 0.06 µg/mL; MIC [27]: > 128 µg/mL; MIC [28]: 1 µg/mL; MIC [29]: 16 µg/mL; MIC [30]: > 128 µg/mL; MIC [31]: 0.06 µg/mL; MIC [32]: 2 µg/mL; MIC [33]: 8 µg/mL; MIC [34]: > 128 µg/mL; MIC [35]: 4 µg/mL; MIC [36]: 8 µg/mL |
| COc1cc(CO/N=C2\CN(c3nc4c(cc3F)c(=O)c(C(=O)O)cn4C3CC3)CC2CN)cc(Cl)c1OC.CS(=O)(=O)O (racemic) | 0.25 | 2 | 0.06 | 32 | > 128 | 0.25 | 4 | 16 | 128 | 4 | 8 | 8 | > 128 | > 128 | 128 | 16 | 0.03 | 16 | > 128 | 0.015 | MIC [21]: 0.015 µg/mL; MIC [22]: 0.015 µg/mL; MIC [23]: 2 µg/mL; MIC [24]: 0.015 µg/mL; MIC [25]: 16 µg/mL; MIC [26]: < 0.008 µg/mL; MIC [27]: > 128 µg/mL; MIC [28]: 0.25 µg/mL; MIC [29]: 16 µg/mL; MIC [30]: > 128 µg/mL; MIC [31]: 16 µg/mL; MIC [32]: 2 µg/mL; MIC [33]: 16 µg/mL; MIC [34]: > 128 µg/mL; MIC [35]: 4 µg/mL; MIC [36]: 8 µg/mL |
| CS(=O)(=O)O.NCC1CN(c2nc3c(cc2F)c(=O)c(C(=O)O)cn3C2CC2)C/C1=N\OCc1ccccc1 (racemic) | 1 | 1 | 0.25 | 4 | 64 | 0.5 | 8 | 8 | 8 | 4 | 2 | 4 | 16 | 32 | 32 | 4 | 0.06 | 1 | 32 | 0.03 | MIC [21]: 0.06 µg/mL; MIC [22]: 0.015 µg/mL; MIC [23]: 1 µg/mL; MIC [24]: 0.03 µg/mL; MIC [25]: 8 µg/mL; MIC [26]: < 0.008 µg/mL; MIC [27]: 32 µg/mL; MIC [28]: 1 µg/mL; MIC [29]: 2 µg/mL; MIC [30]: 128 µg/mL; MIC [31]: 4 µg/mL; MIC [32]: 2 µg/mL; MIC [33]: 4 µg/mL; MIC [34]: 32 µg/mL; MIC [35]: 4 µg/mL; MIC [36]: 2 µg/mL |
